In PubChem BioAssay AID720574 (Broad Institute, 2013):
Out of some 96,000 compounds screened, about 140 (0.15%) were called active.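 How the source made its calls: active means mean replicate inhibition above about 25%, with at least 55% of replicates also reaching it (limit read from the data, passing the limit was not always enough); inconclusive means only one of those two conditions met; inactive means neither condition met.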 Shown is part of a subset that was picked to be rich in actives.

These compounds were tested against Lysine-specific demethylase 4C (Homo sapiens) (UniProt Q9H3R0) (assay: KDM4C H3K9me3 demethylation inhibition – biochemical, single concentration HTS, primary screen (AID 720574)). Conditions: GST-KDM4C 2-372, H3K9me3 peptide, LANCE TR-FRET; at 12.5 µM; stronger effect = higher value.
Procedure, shortened: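 System: N-terminal GST-fused human GASC-1 (KDM4C) fragment, residues 2-372; amount: enzyme final amount 10 nM; incubation: reaction 30 min RT, detection step 1 h RT; medium: HEPES buffer, pH 7.5, plus ascorbate; technique: LANCE TR-FRET, Eu antibody, ULight-streptavidin, EDTA, ex 340 nm, em 618/671 nm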

Chain of Lysine-specific demethylase 4C (Homo sapiens) (Q9H3R0 2-372 limits assumed): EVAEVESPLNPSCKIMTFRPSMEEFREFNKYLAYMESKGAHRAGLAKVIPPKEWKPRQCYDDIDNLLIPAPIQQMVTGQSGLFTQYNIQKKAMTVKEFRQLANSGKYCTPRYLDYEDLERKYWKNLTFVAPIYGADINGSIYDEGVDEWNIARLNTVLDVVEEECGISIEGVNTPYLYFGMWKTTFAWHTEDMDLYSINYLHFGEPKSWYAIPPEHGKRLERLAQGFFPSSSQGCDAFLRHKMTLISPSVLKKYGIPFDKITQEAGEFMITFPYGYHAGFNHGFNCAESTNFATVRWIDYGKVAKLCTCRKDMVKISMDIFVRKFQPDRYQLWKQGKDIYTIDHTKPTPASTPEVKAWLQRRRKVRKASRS

Row | SMILES | inhibition
1 | C/C=C/c1ccc([C@H]2[C@@H](CO)N(C(C)=O)[C@H]2CN(C)S(C)(=O)=O)cc1 | 1.96% (inactive)
2 | O=C(C[C@@H]1C=C[C@@H](NC(=O)c2cccnc2)[C@H](CO)O1)NCc1ccncn1 | 1.05% (inactive)
3 | CN(C)CC(=O)N1CC2(C1)[C@H](c1ccccc1)[C@@H](CO)N2C(=O)C1CCCCC1 | -0.237% (inactive)
4 | O=C(C[C@@H]1C[C@H]2c3cc(NC(=O)Nc4ccccc4)ccc3O[C@H]2[C@@H](CO)O1)NC1CCCCC1 | -1.66% (inactive)
5 | O=C(NC1CCCC1)[C@H]1[C@H](CO)[C@H]2Cn3c(ccc(-c4ccccc4)c3=O)[C@H]2N1CCc1ccccc1 | 3.27% (inactive)
6 | CCS(=O)(=O)Nc1ccc2c(c1)C(=O)N(C)[C@H]1CC[C@@H](CC(=O)N3CCCCC3)O[C@H]1CO2 | -0.234% (inactive)
7 | COc1ccccc1C(=O)Nc1ccc2c(c1)OC[C@@H](C)NC[C@H](C)[C@@H](OC)CN(C)C2=O | -1.47% (inactive)
8 | COc1ccc2c3c([nH]c2c1)[C@@H](CO)N(Cc1ccccc1)CC31CCN(Cc2cncnc2)CC1 | -1.85% (inactive)
9 | CCCC#Cc1ccc([C@@H]2[C@@H](CO)N3C(=O)CN(C(=O)Nc4ccc(F)cc4)C[C@@H]23)cc1 | -0.912% (inactive)
10 | COc1cccc(NC(=O)N[C@@H]2CC[C@H](CC(=O)Nc3ccccc3)O[C@@H]2CO)c1 | -0.777% (inactive)
11 | Cc1noc(C)c1NC(=O)N[C@@H]1C=C[C@@H](CC(=O)Nc2ccccc2)O[C@H]1CO | 1.04% (inactive)
12 | COc1ccc2c3c(n(C)c2c1)[C@H](CO)N(C(=O)NC(C)C)CC31CN(CC2CCCCC2)C1 | -0.934% (inactive)
13 | CN(C)Cc1cn(CC[C@H]2CC[C@@H](NS(=O)(=O)c3ccccc3)[C@H](CO)O2)nn1 | 0.714% (inactive)
14 | CCC(=O)Nc1ccc2c(c1)C(=O)N(C)C[C@H](OC)[C@H](C)CN(CCC(F)(F)F)[C@H](C)CO2 | -0.234% (inactive)
15 | COc1ccc(NC(=O)N(C)C[C@H]2OCCCC[C@@H](C)Oc3ccc(NC(=O)NC4CCCCC4)cc3C(=O)N([C@H](C)CO)C[C@H]2C)cc1 | -1.08% (inactive)
16 | CO[C@H]1CN(C)C(=O)c2ccc(NC(=O)Cc3ccccc3)cc2OC[C@@H](C)N(C(C)=O)C[C@H]1C | -0.332% (inactive)
17 | O=C(C[C@H]1C[C@H]2c3cc(NC(=O)C4CCOCC4)ccc3O[C@H]2[C@@H](CO)O1)NCCN1CCCCC1 | 1.06% (inactive)
18 | CO[C@H]1CN(C)C(=O)c2ccc(NC(=O)C3CC3)cc2OC[C@H](C)N(CCc2ccccc2)C[C@@H]1C | 0.468% (inactive)
19 | CC(=O)N1[C@H](CO)[C@H](c2ccc(-c3ccccc3)cc2)[C@H]1CNC(=O)NC(C)C | -0.299% (inactive)
20 | CC(=O)N1[C@H](CO)[C@@H](c2ccccc2)[C@@H]1CN(CC(C)C)C(=O)c1ccccn1 | 4.04% (inactive)
21 | CN1C[C@H]2[C@@H](c3ccccc31)[C@@H](CO)N2C(=O)Nc1ccccc1 | -2.7% (inactive)
22 | COc1cccc(-c2ccc3n(c2=O)C[C@@H]2[C@@H](CO)[C@H](C(=O)NC4CCC4)[C@H]3N2C)c1 | 1.02% (inactive)

Row | SMILES | inhibition
23 | CCCC(=O)Nc1ccc2c(c1)C(=O)N(C)[C@@H]1CC[C@H](CC(=O)NCCOC)O[C@H]1CO2 | 0.186% (inactive)
24 | O=C(NC1Cc2ccccc2C1)[C@H]1[C@H](CO)[C@H]2Cn3c(ccc(C4=CCCCC4)c3=O)[C@H]2N1CC1CC1 | 3.76% (inactive)
25 | CO[C@@H]1CN(C)C(=O)c2cc(NC(=O)c3cccc(Oc4ccccc4)c3)ccc2OC[C@H](C)NC[C@@H]1C | -0.467% (inactive)
26 | CN(C)C(=O)[C@@H]1[C@@H](CO)[C@@H]2Cn3c(cccc3=O)[C@H]1N2C(=O)c1ccc(F)cc1 | -1.64% (inactive)
27 | COc1ccc2c3c(n(C)c2c1)[C@H](CO)N(Cc1ccc(F)cc1)CC31CN(CC2CCOCC2)C1 | -0.66% (inactive)
28 | C[C@H](CO)N1C[C@H](C)[C@@H](CN(C)Cc2ccc(-c3ccccc3)cc2)Oc2ccc(NC(=O)Cn3cnnn3)cc2C1=O | -1.72% (inactive)
29 | COc1ccccc1S(=O)(=O)N[C@@H]1C=C[C@H](CC(=O)NCc2cccc(F)c2)O[C@H]1CO | -0.0955% (inactive)
30 | C[C@H](CO)N1C[C@H](C)[C@H](CN(C)CC2CCCCC2)OCCCC[C@H](C)Oc2ccc(NS(=O)(=O)c3ccc(F)cc3)cc2C1=O | -1.51% (inactive)
31 | C[C@H](CO)N1C[C@H](C)[C@@H](CN(C)S(=O)(=O)c2ccccc2)Oc2ncc(C#Cc3ccccc3F)cc2C1=O | -3.49% (inactive)
32 | CN1[C@@H]2CN(C(=O)C3CCCCC3)c3ccccc3[C@@H]2[C@@H]1CO | 4.33% (inactive)
33 | COc1ccc2c3c(n(C)c2c1)[C@@H](CO)N(C(=O)Nc1ccc(F)cc1)CC31CCN(C(=O)c2cccnc2)CC1 | -1.49% (inactive)
34 | O=C(CC1CC1)N1[C@@H]2CN(S(=O)(=O)c3ccccc3F)c3ccccc3[C@@H]2[C@@H]1CO | 2% (inactive)
35 | O=C(C[C@@H]1CC[C@@H]2[C@H](COC[C@H](O)CN2Cc2cccc(-c3ccncc3)c2)O1)N1CCOCC1 | -0.984% (inactive)
36 | CCC(=O)Nc1ccc2c(c1)C(=O)N(C)[C@H]1CC[C@H](CC(=O)NCC3CCCCC3)O[C@H]1CO2 | -0.841% (inactive)
37 | COCC(=O)NC[C@@H]1[C@@H](c2ccc(C3=CCCC3)cc2)[C@@H](CO)N1C(C)=O | 3.61% (inactive)
38 | COc1ccc2c3c(n(C)c2c1)[C@@H](CO)N(C(C)=O)CC31CCN(C(=O)C2CC2)CC1 | -0.393% (inactive)
39 | CO[C@H]1CN(C)C(=O)c2ccc(NC(C)=O)cc2OC[C@@H](C)N(C(=O)CN(C)C)C[C@@H]1C | -0.377% (inactive)
40 | COc1ccc(CN(C)C[C@@H]2Oc3ccc(NC(=O)Nc4ccc(F)cc4)cc3CC(=O)N([C@@H](C)CO)C[C@H]2C)cc1 | -0.133% (inactive)
41 | CCCN1C[C@@H](C)[C@@H](OC)CN(C)C(=O)c2ccc(NC(=O)CC(F)(F)F)cc2OC[C@H]1C | -0.121% (inactive)
42 | CNC(=O)C[C@@H]1CC[C@@H]2[C@@H](COc3ccc(NC(=O)Nc4ccccc4OC)cc3C(=O)N2C)O1 | -0.148% (inactive)
43 | Cc1cccc(S(=O)(=O)N2C[C@@H](O)COC[C@H]3O[C@H](CC(=O)N4CCN(C)CC4)CC[C@@H]32)c1 | -1% (inactive)
44 | C[C@H]1CCCCO[C@H](CN(C)C(=O)Nc2ccc(F)cc2)[C@@H](C)CN([C@@H](C)CO)C(=O)c2cc(NC(=O)CCC(F)(F)F)ccc2O1 | 1.63% (inactive)

Row | SMILES | inhibition
45 | CCCC(=O)N1CCC2(CC1)CN[C@H](CO)c1[nH]c3cc(OC)ccc3c12 | -0.39% (inactive)
46 | O=C(c1ccncc1)N1C[C@@H]2[C@H](c3ccccc31)[C@H](CO)N2C(=O)c1ccncc1 | -0.987% (inactive)
47 | COc1ccc2c3c(n(C)c2c1)[C@@H](CO)N(C(=O)CN1CCOCC1)CC31CN(C(=O)CC2CC2)C1 | -1.48% (inactive)
48 | CN1C(=O)c2cc(NC(=O)C3CCC3)ccc2OC[C@@H]2O[C@@H](CC(=O)NCCc3ccncc3)CC[C@H]21 | 1.45% (inactive)
49 | CO[C@H]1CN(C)C(=O)c2cc(NS(C)(=O)=O)ccc2OC[C@@H](C)N(C(=O)NC(C)C)C[C@@H]1C | 1.54% (inactive)
50 | CO[C@@H]1CN(C)C(=O)c2ccc(NC(=O)c3ccccc3F)cc2OC[C@@H](C)N(CC2CCOCC2)C[C@H]1C | 2.15% (inactive)
51 | CN1C[C@@H]2[C@H](c3ccccc31)[C@@H](CO)N2C(=O)Nc1ccccc1 | -1.64% (inactive)
52 | CO[C@@H]1CN(C)C(=O)c2ccc(NC(=O)NC(C)C)cc2OC[C@@H](C)N(Cc2ccc(-c3ccccn3)cc2)C[C@H]1C | 0.434% (inactive)
53 | C/C=C/c1ccc([C@@H]2[C@H](CO)N(CC3CCOCC3)C23CN(S(=O)(=O)CC)C3)cc1 | 0.162% (inactive)
54 | CO[C@H]1CN(C)C(=O)c2ccc(NC(C)=O)cc2OC[C@H](C)N(C(=O)Cc2ccccn2)C[C@@H]1C | 0.463% (inactive)
55 | O=C(Cc1ccncc1)N[C@@H]1CC[C@H](CCn2cc(-c3ccccc3F)nn2)O[C@H]1CO | -1.33% (inactive)
56 | COCC(=O)N1[C@H](CO)[C@H](c2ccccc2)C12CN(C(=O)NC1CCCCC1)C2 | 0.705% (inactive)
57 | CO[C@H]1CN(C)C(=O)c2ccc(NC(=O)C3CCC3)cc2OC[C@H](C)NC[C@@H]1C | -0.842% (inactive)
58 | CO[C@H]1CN(C)C(=O)c2ccc(NC(=O)NC(C)C)cc2OC[C@@H](C)N(C(=O)CN(C)C)C[C@H]1C | 0.223% (inactive)
59 | COc1ccc2c3c(n(C)c2c1)[C@H](CO)NCC31CCN(C(=O)Nc2ccccc2F)CC1 | 0.753% (inactive)
60 | O=C(c1ccncc1)N1CC[C@@H]2[C@H]1c1cc(Br)ccc1N[C@@H]2CO | 1.89% (inactive)
61 | CCCNC(=O)C[C@@H]1CC[C@H]2[C@H](COc3ccc(NC(=O)CCC)cc3C(=O)N2C)O1 | 1.75% (inactive)
62 | O=C(Cc1cccnc1)N1CC(=O)N2[C@@H](CO)[C@@H](c3ccc(C#CC4CCCCC4)cc3)[C@@H]2C1 | -0.852% (inactive)
63 | CC(C)(C)[S@@](=O)N1Cc2cc(C(=O)N3CCOCC3)nc(-c3cccc(-c4ccc(C#N)cc4)c3)c2[C@H]1CCO | 1.6% (inactive)
64 | CC=Cc1ccc2n(c1=O)C[C@@H]1[C@@H](CO)[C@H](C(=O)N[C@H](C)c3ccccc3)N(C(=O)c3cnccn3)[C@H]21 (mixture of isomers) | 0.423% (inactive)
